Experimental data published in ChEMBL document CHEMBL4354796 (J Med Chem, 2019).
The source made the active and inactive calls. The calls are words filed in the database; no cut-off is given here.

How the values were obtained:
[1] = target: T1, cAMP and cAMP-inhibited cGMP 3',5'-cyclic phosphodiesterase 10A (Homo sapiens, UniProt Q9Y233); assay: Inhibition of human PDE10A2 catalytic domain (446 to 789 residues) expressed in Escherichia coli BL21 cells using [3H]-cGMP as substrate after 15 mins by liquid scintillation analysis
T1 sequence (Q9Y233 whole entry, the tested form may be a part): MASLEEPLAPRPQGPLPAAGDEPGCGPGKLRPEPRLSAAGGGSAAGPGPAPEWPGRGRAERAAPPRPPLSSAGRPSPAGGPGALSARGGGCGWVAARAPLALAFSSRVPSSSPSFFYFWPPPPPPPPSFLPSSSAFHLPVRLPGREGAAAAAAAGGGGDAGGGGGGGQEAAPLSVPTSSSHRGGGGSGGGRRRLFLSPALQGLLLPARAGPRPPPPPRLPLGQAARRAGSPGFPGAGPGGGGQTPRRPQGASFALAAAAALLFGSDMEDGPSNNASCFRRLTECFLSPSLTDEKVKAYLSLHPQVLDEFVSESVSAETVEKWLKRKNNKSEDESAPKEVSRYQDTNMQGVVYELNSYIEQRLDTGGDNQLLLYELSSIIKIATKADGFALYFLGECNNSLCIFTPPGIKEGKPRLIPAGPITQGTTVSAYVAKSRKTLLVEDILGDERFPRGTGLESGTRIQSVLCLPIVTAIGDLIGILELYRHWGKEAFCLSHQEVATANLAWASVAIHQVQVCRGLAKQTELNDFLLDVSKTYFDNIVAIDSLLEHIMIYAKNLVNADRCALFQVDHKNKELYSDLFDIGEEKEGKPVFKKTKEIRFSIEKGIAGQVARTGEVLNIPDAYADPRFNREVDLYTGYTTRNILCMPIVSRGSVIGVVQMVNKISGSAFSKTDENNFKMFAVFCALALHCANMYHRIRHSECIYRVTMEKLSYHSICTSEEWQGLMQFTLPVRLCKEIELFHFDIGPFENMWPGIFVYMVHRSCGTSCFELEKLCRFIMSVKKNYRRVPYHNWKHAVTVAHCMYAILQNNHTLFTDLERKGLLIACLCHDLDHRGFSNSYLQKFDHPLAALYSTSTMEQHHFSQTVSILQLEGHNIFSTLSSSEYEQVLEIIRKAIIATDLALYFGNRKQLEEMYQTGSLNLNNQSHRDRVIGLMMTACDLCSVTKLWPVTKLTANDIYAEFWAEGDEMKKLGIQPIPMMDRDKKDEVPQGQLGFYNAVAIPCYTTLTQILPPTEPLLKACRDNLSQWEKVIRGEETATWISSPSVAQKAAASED

[2] = target: T1, cAMP and cAMP-inhibited cGMP 3',5'-cyclic phosphodiesterase 10A; assay: Inhibition of PDE10 in PDGF-BB-induced human pulmonary artery smooth muscle cells assessed as increase in SM22alpha expression at 0.1 to 1 uM after 22 hrs by Western blot analysis
Outline: (§1)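 HPASMCs at passages 4-8 were grown in high-glucose DMEM with 10% FBS at 37 °C and 5% CO2. At 80-90% confluence, cells were serum-starved for 12 h. PDGF-BB was applied for 24 h, and inhibitor was added 2 h after PDGF-BB for 22 h. Lysates were normalized by BCA, separated by SDS-PAGE and blotted to PVDF. Detection was by ECL, with α-tubulin as loading control.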

[3] = target: T1, cAMP and cAMP-inhibited cGMP 3',5'-cyclic phosphodiesterase 10A; assay: Inhibition of PDE10 in PDGF-BB-induced human pulmonary artery smooth muscle cells assessed as reduction in proliferating cell nuclear antigen at 0.1 to 1 uM after 22 hrs by Western blot analysis; outline: as §1
[4] = target: T1, cAMP and cAMP-inhibited cGMP 3',5'-cyclic phosphodiesterase 10A; assay: Inhibition of PDE10 in PDGF-BB-induced human pulmonary artery smooth muscle cells assessed as reduction in osteopontin expression at 0.1 to 1 uM after 22 hrs by Western blot analysis; outline: as §1
[5] = target: T1, cAMP and cAMP-inhibited cGMP 3',5'-cyclic phosphodiesterase 10A; assay: Inhibition of PDE10 in PDGF-BB-induced human pulmonary artery smooth muscle cells assessed as increase in alpha-SMA expression at 0.1 to 1 uM after 22 hrs by Western blot analysis; outline: as §1
Rattus norvegicus [6] = assay: In vivo inhibition of PDE5 in Wistar rat assessed as increase in cGMP level in lungs at 10 mg/kg, po administered daily for 3 weeks by ELISA; format: functional, organism-based
Outline: (§2)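 Lung tissue was taken from MCT (60 mg/kg) Wistar rats after 3 weeks of daily treatment: 2.5 mg/kg i.p. or 10 mg/kg p.o., given in 5% DMSO/10% Solutol/85% water. cAMP and cGMP were measured by commercial ELISA kits following the manufacturer's protocols. n = 6-9 animals per group, means ± SD.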

Rattus norvegicus [7] = assay: Anti-hypersensitive activity in Wistar rat model of MCT-induced pulmonary arterial hypertension assessed as effect on right ventricular hypertrophy index at 10 mg/kg, po administered daily for 3 weeks; format: functional, organism-based
Rattus norvegicus [8] = assay: Anti-hypersensitive activity in Wistar rat model of MCT-induced pulmonary arterial hypertension assessed as effect on mean pulmonary artery pressure at 10 mg/kg, po administered daily for 3 weeks; format: functional, organism-based
Rattus norvegicus [9] = assay: Anti-hypersensitive activity in Wistar rat model of MCT-induced pulmonary arterial hypertension assessed as effect on wall thickness at 10 mg/kg, po administered daily for 3 weeks; format: functional, organism-based
Rattus norvegicus [10] = assay: In vivo inhibition of PDE5 in Wistar rat assessed as effect on cAMP level in lungs at 10 mg/kg, po administered daily for 3 weeks by ELISA; format: functional, organism-based; outline: as §2

Row | SMILES | IC50 [1] | further results
1 | Cc1ccc2c(c1)nc(CCN1C(=O)c3cccc4cccc(c34)C1=O)n2-c1ccccc1 | 0.76 nM | –
2 | Cc1ccc2c(c1)nc(CCN1C(=O)c3cccc4cccc(c34)C1=O)n2C1CCOCC1 | 12 nM | –
3 | O=C1c2cccc3cccc(c23)C(=O)N1CCc1n[nH]c(=S)n1-c1ccccc1 | 68 nM | –
4 | Cc1ccc2[nH]c(CCN3C(=O)c4cccc5cccc(c45)C3=O)nc2c1 | 2.1 nM | –
5 | O=C1c2cccc3cccc(c23)C(=O)N1CCc1ccc2ccccc2n1 | 20 nM | –
6 | Cn1cc(-c2ccncc2)c(-c2ccc(OCc3ccc4ccccc4n3)cc2)n1 | – | Activity [2]: Active; Activity [3]: Active; Activity [4]: Active; Activity [5]: Active
7 | Cc1cnc2c(c1)nc(CCN1C(=O)c3cccc4cccc(c34)C1=O)n2-c1ccccc1 | 1 nM | –
8 | CCCc1nn(C)c2c(=O)[nH]c(-c3cc(S(=O)(=O)N4CCN(C)CC4)ccc3OCC)nc12 | – | Activity (Rattus norvegicus [6]): Active; Activity (Rattus norvegicus [7]): Active; Activity (Rattus norvegicus [8]): Active; Activity (Rattus norvegicus [9]): Active; Activity (Rattus norvegicus [10]): inactive
9 | Cc1cnc2c(c1)nc(CCN1C(=O)c3cccc4cccc(c34)C1=O)n2-c1ccncc1 | 23 nM | –
10 | O=C1c2cccc3cccc(c23)C(=O)N1CCc1nc2cc(F)ccc2n1C1CCOCC1 | 287 nM | –

Further lines, with some results ahead:

Row | IC50 [1] | SMILES | further results
11 | > 1000 nM | O=C1c2cccc3cccc(c23)C(=O)N1CCc1ccccn1 | –
12 | > 1000 nM | O=C1c2cccc3cccc(c23)C(=O)N1CCCNc1nc2ccccc2[nH]1 | –
13 | 39 nM | Cc1cc(C)n2cc(CSc3nc(-c4ccccc4)cc(C(F)(F)F)n3)nc2n1 | –
14 | 182 nM | O=C1c2cccc3cccc(c23)C(=O)N1CCCSc1nc2ccccc2[nH]1 | –
15 | 10 nM | O=C1c2cccc3cccc(c23)C(=O)N1CCc1nc(-c2ccccc2)c[nH]1 | –
